{"data": "Published values of several laboratories", "target": "Serine/threonine-protein kinase D1 (PRKD1, Homo sapiens, UniProt Q15139)", "Sequence (Q15139 1-912, as in one of the studies)": "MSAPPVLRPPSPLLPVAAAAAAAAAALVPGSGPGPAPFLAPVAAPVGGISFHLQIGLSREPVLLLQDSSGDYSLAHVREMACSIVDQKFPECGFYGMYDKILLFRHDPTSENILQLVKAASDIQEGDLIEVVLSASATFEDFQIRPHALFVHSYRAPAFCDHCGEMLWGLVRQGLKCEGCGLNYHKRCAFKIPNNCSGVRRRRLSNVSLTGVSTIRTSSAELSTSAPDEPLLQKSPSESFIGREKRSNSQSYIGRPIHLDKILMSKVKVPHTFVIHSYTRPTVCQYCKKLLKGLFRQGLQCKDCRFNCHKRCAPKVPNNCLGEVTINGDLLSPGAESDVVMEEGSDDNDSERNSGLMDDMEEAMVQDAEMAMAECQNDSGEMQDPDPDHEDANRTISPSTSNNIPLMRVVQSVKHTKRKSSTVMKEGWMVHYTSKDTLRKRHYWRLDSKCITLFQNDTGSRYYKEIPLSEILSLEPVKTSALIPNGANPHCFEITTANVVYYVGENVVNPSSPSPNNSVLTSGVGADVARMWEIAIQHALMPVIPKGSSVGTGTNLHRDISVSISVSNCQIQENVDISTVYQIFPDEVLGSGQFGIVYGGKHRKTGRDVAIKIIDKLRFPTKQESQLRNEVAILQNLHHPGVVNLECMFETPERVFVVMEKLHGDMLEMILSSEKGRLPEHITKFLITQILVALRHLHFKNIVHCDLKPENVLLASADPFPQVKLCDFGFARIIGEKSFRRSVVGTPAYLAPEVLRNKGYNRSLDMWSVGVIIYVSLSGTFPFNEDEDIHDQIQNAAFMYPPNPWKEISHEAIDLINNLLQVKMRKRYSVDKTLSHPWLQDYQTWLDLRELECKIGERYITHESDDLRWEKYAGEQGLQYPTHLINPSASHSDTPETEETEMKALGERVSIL"}
{"Compound": "O=C(NC[C@@H]1[C@H]2CN(C(=O)OCc3cc(C(F)(F)F)cc(C(F)(F)F)c3)C[C@@H]12)c1ccc2[nH]nnc2c1", "observed": "cell-free assay", "technique": "competition with immobilised ligand", "concentration": "1 µM", "endpoint": "remaining binding", "value": "100%"}
{"Compound": "Cc1ccc(C(=O)NCc2ccsc2)cc1C#Cc1cn(C(C)C)c2ncnc(N)c12", "observed": "enzyme activity", "action": "inhibitor", "concentration": "1 µM", "endpoint": "activity vs control", "value": "91%"}
{"Compound": "Nc1nc(Nc2ccccc2)sc1C(=O)c1c(F)cccc1F", "observed": "enzyme activity", "action": "inhibitor", "concentration": "10 µM", "endpoint": "remaining activity", "value": "46%"}
{"Compound": "Nc1ncnc2occ(-c3ccc(NC(=O)Nc4cc(C(F)(F)F)ccc4F)cc3)c12", "observed": "cell-free assay", "action": "inhibitor", "concentration": "20 µM", "endpoint": "remaining signal", "value": "30%"}
{"Compound": "CCCOc1ccc(OC)c(F)c1C(=O)c1ccc(C(=O)N[C@@H]2CNC[C@H]2NC(=O)c2ccc3[nH]ncc3c2)cc1", "observed": "enzyme activity", "action": "inhibitor", "concentration": "10 µM", "endpoint": "remaining activity", "value": "53%"}
{"Compound": "CNC(=O)c1cc(Oc2ccc(NC(=O)Nc3ccc(Cl)c(C(F)(F)F)c3)cc2)ccn1", "observed": "enzyme activity", "action": "inhibitor", "concentration": "0.3 µM", "endpoint": "inhibition", "value": "8%"}
{"Compound": "O=C1Nc2ccc(Cl)cc2C1=Cc1cc(Cl)c(O)c(Cl)c1", "observed": "cell-free assay", "concentration": "0.5 µM", "endpoint": "remaining signal", "value": "91.5%"}
{"Compound": "CNC(=O)Nc1ccc2c(c1)[C@@]1(CC2)OC(=O)N(CC(=O)N(Cc2ccc(F)cc2)[C@@H](C)C(F)(F)F)C1=O", "observed": "cell-free assay", "technique": "competition with immobilised ligand", "concentration": "1 µM", "endpoint": "remaining binding", "value": "100%"}
{"Compound": "Nc1nc(NC2CCCCC2)sc1C(=O)c1ccccc1", "observed": "enzyme activity", "action": "inhibitor", "concentration": "10 µM", "endpoint": "remaining activity", "value": "35%"}
{"Compound": "CS(=O)(=O)NCC[C@H](NC(=O)c1cncc2c1cnn2-c1ccc(F)cc1)c1ccnc(S(C)(=O)=O)c1", "observed": "cell-free assay", "technique": "competition with immobilised ligand", "concentration": "1 µM", "endpoint": "remaining binding", "value": "92%"}
{"Compound": "Cc1cnc(NC2CCOCC2)nc1-n1cnc(C(=O)NC(CN)c2cc(F)cc(Cl)c2)c1 (stereo not shown)", "observed": "enzyme activity", "action": "inhibitor", "technique": "radiometric", "concentration": "1 µM", "endpoint": "remaining activity", "value": "0%"}
{"Compound": "CN(C(=O)c1ccccc1)c1cc(N(C)c2ccc3c(c2)CCc2ccc(C(=O)NCCN4CCOCC4)cc2C3=O)ccc1F", "observed": "cell-free assay", "technique": "competition with immobilised ligand", "concentration": "1 µM", "endpoint": "remaining binding", "value": "86%"}
{"Compound": "Cc1ncc([N+](=O)[O-])n1C(=NO)c1ccccc1C(F)(F)F", "observed": "enzyme activity", "action": "inhibitor", "concentration": "10 µM", "endpoint": "inhibition", "value": "7.69%"}
{"Compound": "CC(C)CC(=O)N1CCc2nc(-c3ccc(Br)cc3)nc(N(C)Cc3ccccc3)c2C1", "observed": "cell-free assay", "technique": "competition with immobilised ligand", "concentration": "0.1 µM", "endpoint": "remaining binding", "value": "87%"}
{"Compound": "Cn1c(=O)n(-c2ccc(C(C)(C)C#N)cc2)c2c3cc(-c4cnc5ccccc5c4)ccc3ncc21", "observed": "enzyme activity", "action": "inhibitor", "concentration": "10 µM", "endpoint": "remaining activity", "value": "107%"}
{"Compound": "COc1cc2ncnc(Nc3ccc(F)c(Cl)c3)c2cc1OCCCN1CCOCC1", "observed": "cell-free assay", "concentration": "0.5 µM", "endpoint": "remaining signal", "value": "85.4%"}
{"Compound": "COc1cc2ncnc(Nc3ccc(Oc4ccccc4)cc3C)c2cc1OC", "observed": "enzyme activity", "action": "inhibitor", "concentration": "1 µM", "endpoint": "inhibition", "value": "8%"}
{"Compound": "CC(C)(C)c1nc2c(s1)c1nc(N)ncc1c1ccc(NS(=O)(=O)c3c(F)cccc3F)c(F)c12", "observed": "enzyme activity", "action": "inhibitor", "technique": "radiometric", "concentration": "1 µM", "endpoint": "remaining activity", "value": "93%"}
{"Compound": "O=C(N[C@H]1CCCCC/C=C\\C2C[C@@]2(C(=O)O)NC(=O)[C@@H]2C[C@@H](Oc3ccncc3)CN2C1=O)OC1CCCC1 (stereo partly shown)", "observed": "binding", "technique": "competition with immobilised ligand", "concentration": "1 µM", "endpoint": "remaining binding", "value": "96%"}
{"Compound": "N#CCCc1ccc2c(c1)-c1[nH]c3ccc([N+](=O)[O-])cc3c1CC(=O)N2", "observed": "cell-free assay", "concentration": "0.5 µM", "endpoint": "remaining signal", "value": "87.5%"}
{"Compound": "Cn1cnc(Br)c1C1=CN(c2ncnc3[nH]cnc23)CCS1", "observed": "enzyme activity", "action": "inhibitor", "technique": "radiometric", "concentration": "2 µM", "endpoint": "inhibition", "value": "91.4%"}
{"Compound": "COc1cc(/C=C/C(=O)CC(=O)/C=C/c2ccc(O)c(OC)c2)ccc1O", "observed": "enzyme activity", "action": "inhibitor", "concentration": "1 µM", "endpoint": "activity vs control", "value": "79%"}
{"Compound": "Cc1ccc(NC(=O)c2ccc(C)c(C(F)(F)F)c2)cc1C#Cc1nn(C2CCC(O)CC2)c2ncnc(N)c12 (stereo not shown)", "observed": "cell-free assay", "concentration": "10 µM", "endpoint": "remaining signal", "value": "91%"}
{"Compound": "FC(F)(F)Oc1cccc(-c2cnc3ccc(-c4ccncc4)nn23)c1", "observed": "enzyme activity", "action": "inhibitor", "technique": "radiometric", "concentration": "1 µM", "endpoint": "activity vs control", "value": "106%"}
{"Compound": "COc1cccc2c(NCc3ccccc3)nc(-n3c(N)nc4ccccc43)nc12", "observed": "target engagement in cells", "action": "inhibitor", "technique": "chemoproteomics", "concentration": "20 mM", "endpoint": "inhibition", "value": "-20.7%"}
{"Compound": "Cc1ccc(Nc2nccc(N(C)c3ccc4c(C)n(C)nc4c3)n2)cc1S(N)(=O)=O", "observed": "enzyme activity", "action": "inhibitor", "concentration": "0.3 µM", "endpoint": "inhibition", "value": "9%"}
{"Compound": "C[C@@H]1CCN(C(=O)CC#N)C[C@@H]1N(C)c1ncnc2[nH]ccc12", "observed": "cell-free assay", "action": "inhibitor", "concentration": "0.5 µM", "endpoint": "remaining signal", "value": "97.3%"}
{"Compound": "Cc1ccc(C(=O)Nc2ccc(CN3CCN(C)CC3)c(C(F)(F)F)c2)cc1C#Cc1cnc2cccnn12", "observed": "enzyme activity", "action": "inhibitor", "concentration": "23.5 nM", "endpoint": "remaining activity", "value": "91%"}
{"Compound": "CC/C(=N\\NC(=O)NCc1cccc(O)c1)c1ccc(O)c(C)c1O", "observed": "enzyme activity", "action": "inhibitor", "concentration": "0.1 µM", "endpoint": "inhibition", "value": "-0.2%"}
{"Compound": "CC(C)(O)c1cncc(-c2nc3ccc(F)cc3n2C2CC2)c1", "observed": "cell-free assay", "technique": "competition with immobilised ligand", "concentration": "1 µM", "endpoint": "remaining binding", "value": "100%"}
{"Compound": "CCOc1cc(-c2nncn2C)ccc1Nc1ncc2cc(C)nc(NCC(C)(C)C)c2n1", "observed": "enzyme activity", "action": "inhibitor", "technique": "FRET", "concentration": "1 µM", "endpoint": "inhibition", "value": "37%"}
{"Compound": "CCCCN(CCCC)C(=O)CN1C[C@H](c2cc(OC)c3c(c2)OCO3)[C@@H](C(=O)O)[C@@H]1CC(C)(C)CCC", "observed": "cell-free assay", "technique": "competition with immobilised ligand", "concentration": "1 µM", "endpoint": "remaining binding", "value": "79.4%"}
{"Compound": "O=C(Nc1cnn(-c2csc(C(=O)NC3COC3)c2)c1)Nc1ccccc1Cl", "observed": "enzyme activity", "action": "inhibitor", "concentration": "5 µM", "endpoint": "remaining activity", "value": "114%"}
{"Compound": "Cn1cncc1C1=CN(c2ncnc3[nH]cnc23)CCS1", "observed": "enzyme activity", "action": "inhibitor", "technique": "radiometric", "concentration": "2 µM", "endpoint": "inhibition", "value": "89.2%"}
